The source made the active and inactive calls.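 The calls were made as follows, unless noted: active = potentiation averaged over duplicate wells exceeding buffer-only control mean by more than 3 SD; inactive = the rest.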
Key:
[1] = thallium flux activation in parental CHO cells, counter-screen for KCNQ1 potentiator project (AID 493006;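 active = duplicate-averaged activation above buffer control mean plus 5 SD of those controls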); settings: parental CHO-K1 cells, FluxOR thallium flux, at 10 µM; stronger effect = higher value
Outline: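 Test system: parental CHO-K1 cells, FluxOR dye-loaded / Probe or stimulus: potassium plus thallium depolarizing stimulus, 5x stock 12.5 mM K2SO4, Tl2SO4 / Timing: overnight 37 °C plating, 90 min dye, 20 min dark compound / Measured by: kinetic thallium-flux fluorescence / Read-out: max-minus-min fluorescence over baseline, percent of buffer-to-R-L3 span / Benchmarks: buffer and R-L3 controls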

[2] = target: Potassium voltage-gated channel subfamily KQT member 1 (Homo sapiens) (UniProt P51787); experiment: KCNQ1 potassium channel potentiators, confirmation, FluxOR thallium flux, CHO cells, duplicates (AID 493007); settings: KCNQ1 cell line, FluxOR thallium flux fluorescence, at 10 µM; stronger effect = higher value, % of reference activator effect, buffer zero;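 as to outcome: cells depolarized by a potassium plus thallium sulfate stimulus after compound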;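 as to potentiation: 0% = buffer-only wells and 100% = R-L3 activator control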
Sequence of Potassium voltage-gated channel subfamily KQT member 1 (Homo sapiens) (P51787 whole entry, looked up): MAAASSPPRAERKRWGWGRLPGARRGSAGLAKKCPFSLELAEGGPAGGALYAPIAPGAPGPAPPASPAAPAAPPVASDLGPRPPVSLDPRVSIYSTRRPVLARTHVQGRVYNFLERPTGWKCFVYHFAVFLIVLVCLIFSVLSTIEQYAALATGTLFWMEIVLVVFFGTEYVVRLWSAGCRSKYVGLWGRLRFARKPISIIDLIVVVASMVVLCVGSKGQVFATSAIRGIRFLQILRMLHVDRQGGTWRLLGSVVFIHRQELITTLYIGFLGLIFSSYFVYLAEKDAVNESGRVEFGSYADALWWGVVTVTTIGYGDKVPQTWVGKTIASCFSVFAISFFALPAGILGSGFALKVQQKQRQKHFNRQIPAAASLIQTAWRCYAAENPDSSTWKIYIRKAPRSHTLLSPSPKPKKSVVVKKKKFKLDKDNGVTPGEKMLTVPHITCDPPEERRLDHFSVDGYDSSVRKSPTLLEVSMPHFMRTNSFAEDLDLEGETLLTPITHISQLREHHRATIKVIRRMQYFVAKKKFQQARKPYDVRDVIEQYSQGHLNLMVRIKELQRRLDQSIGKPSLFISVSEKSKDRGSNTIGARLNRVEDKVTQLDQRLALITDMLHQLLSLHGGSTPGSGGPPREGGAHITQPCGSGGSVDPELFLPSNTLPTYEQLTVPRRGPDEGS
Outline: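 Assay system: CHO cells carrying KCNQ1 | Controls: Buffer and R-L3 controls | Schedule: FluxOR dye loading 90 min, compound exposure 20 min, room temperature | Read-out: Baseline-normalized fluorescence change, percent of buffer-to-R-L3 range | Replicates: Each compound tested in duplicate | Technique: Kinetic thallium influx fluorescence with FluxOR dye, 10 s baseline, 110 s post-stimulus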

[3] = target: Potassium voltage-gated channel subfamily KQT member 2 (Rattus norvegicus) (UniProt O88943); experiment: rat KCNQ2 channel potentiation, selectivity assay for KCNQ1 potentiator project, KCNQ2-CHO-K1 cells (AID 493009;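 active = mean duplicate potentiation above the buffer control mean plus 5 SD of buffer wells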;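 also: assay conditions were tuned for KCNQ1 rather than KCNQ2 modulators; signal is max minus min fluorescence divided by baseline after thallium stimulus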); settings: FluxOR thallium flux fluorescence, at 10 µM; stronger effect = higher value, scaled: buffer 0, activator control 100
Sequence of Potassium voltage-gated channel subfamily KQT member 2 (Rattus norvegicus) (O88943 whole entry, looked up): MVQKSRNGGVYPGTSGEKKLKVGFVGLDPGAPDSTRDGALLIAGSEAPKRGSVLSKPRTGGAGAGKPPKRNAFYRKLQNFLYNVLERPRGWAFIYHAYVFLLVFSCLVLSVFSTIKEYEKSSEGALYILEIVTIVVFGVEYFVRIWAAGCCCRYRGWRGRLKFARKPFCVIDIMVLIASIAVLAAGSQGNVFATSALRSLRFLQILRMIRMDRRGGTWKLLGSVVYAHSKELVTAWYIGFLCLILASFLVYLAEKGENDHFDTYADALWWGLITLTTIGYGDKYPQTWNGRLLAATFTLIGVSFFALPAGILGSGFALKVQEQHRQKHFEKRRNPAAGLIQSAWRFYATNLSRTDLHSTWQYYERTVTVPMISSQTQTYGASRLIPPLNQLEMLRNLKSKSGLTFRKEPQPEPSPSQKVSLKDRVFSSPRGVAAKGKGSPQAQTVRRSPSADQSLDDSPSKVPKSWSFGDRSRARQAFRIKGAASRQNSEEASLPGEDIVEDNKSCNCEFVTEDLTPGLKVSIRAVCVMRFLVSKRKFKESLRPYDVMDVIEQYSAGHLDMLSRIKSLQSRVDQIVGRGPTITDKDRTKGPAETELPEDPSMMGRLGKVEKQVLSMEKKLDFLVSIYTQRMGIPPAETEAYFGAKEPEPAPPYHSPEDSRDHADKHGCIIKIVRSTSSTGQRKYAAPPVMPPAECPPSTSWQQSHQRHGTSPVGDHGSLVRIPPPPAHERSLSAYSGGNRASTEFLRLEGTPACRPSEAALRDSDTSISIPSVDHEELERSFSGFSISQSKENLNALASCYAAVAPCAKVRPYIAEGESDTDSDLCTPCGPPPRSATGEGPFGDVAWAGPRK

[4] = target: Potassium voltage-gated channel subfamily KQT member 1 (Homo sapiens) (UniProt P51787); experiment: KCNQ1 channel current potentiators, confirmation, orthogonal assay for KCNQ1 potentiator project, IonWorks patch clamp, KCNQ1-CHO cells (AID 493184;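 active = current rise at least 3 SD above the untreated control mean in each of two repeat wells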;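 as to current potentiation: percent change of the same well's current before compound addition so 0% = no change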); settings: automated patch clamp current, at 10 µM; stronger effect = higher value
Outline: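 Material: KCNQ1-expressing CHO cells; doses: 10 µM final, single point; probe or stimulus: voltage step from -90 mV holding to +40 mV, 2,000 ms; signal: automated voltage clamp, amphotericin B perforated patch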

[5] = target: Potassium voltage-gated channel subfamily E member 1 (Homo sapiens) + Potassium voltage-gated channel subfamily KQT member 1 (Homo sapiens) (UniProt P15382+P51787); experiment: KCNQ1/KCNE1 complex potentiators, confirmation, selectivity assay for KCNQ1 potentiator project, thallium flux, CHO-K1 KCNQ1/E1 cells (AID 493186;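 active = mean duplicate activation above the buffer control mean plus 5 SD of those controls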); settings: FluxOR thallium flux, at 10 µM; stronger effect = higher value
Sequence of Potassium voltage-gated channel subfamily E member 1 (Homo sapiens) + Potassium voltage-gated channel subfamily KQT member 1 (Homo sapiens) (P51787 whole entry, looked up): as the sequence (P51787 whole entry, looked up) above
Outline: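 Test system: CHO-K1 cells with KCNQ1/E1. Times: 90-min dye loading then 20-min compound exposure, both at room temperature. Measured by: kinetic FluxOR thallium-flux fluorescence, 10 s baseline plus 110 s after stimulus. Repeats: duplicate wells per compound.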

Cn1cnc([N+](=O)[O-])c1S(=O)(=O)c1cccc(Cl)c1
inactive: outcome [1] | outcome [2] | outcome [3] | outcome [4] | outcome [5]

CN(C(=O)c1ccc2c(c1)OCO2)C1CCCCC1
inactive: outcome [1] | outcome [2] | outcome [3] | outcome [4] | outcome [5]

Cc1cc(NC(=O)CSCC(=O)OC(C)C(=O)N(C)Cc2ccccc2)no1 (configuration not stated)
active: potentiation [2] 28%
inactive: outcome [1] | outcome [3] | outcome [4] | outcome [5]

Cc1cc(/C=N/n2cnnc2)c(C)n1-c1cc(Cl)ccc1Cl
active: current potentiation [4] 18.5%
inactive: outcome [1] | outcome [2] | outcome [3] | outcome [5]

Cc1nnnn1/C(=C\c1ccccc1)C(=O)OCC(=O)Nc1ccc(Cl)cc1F
inactive: outcome [1] | outcome [2] | outcome [3] | outcome [4] | outcome [5]

COc1ccc(OC)c(NC(=S)N2CCC(C(O)(c3ccccc3)c3ccccc3)CC2)c1
active: potentiation [2] 43% | potentiation [3] 174%
inactive: outcome [1] | outcome [4] | outcome [5]

O=C(O)/C=C/C(=O)c1ccc2c(c1)CCc1ccccc1-2
inactive: outcome [1] | outcome [2] | outcome [3] | outcome [4] | outcome [5]

O=C1c2ccccc2C(=O)C12OC2c1cccc2ccccc12 (configuration not stated)
inactive: outcome [1] | outcome [2] | outcome [3] | outcome [4] | outcome [5]

Cc1nc(=S)c2c([nH]1)-c1ccccc1CC21CCCCC1
inactive: outcome [1] | outcome [4] | outcome [5]
active: potentiation [2] 84.5% | potentiation [3] 180%

C/C(=N\Nc1cccc2cccnc12)c1ccc[nH]1
inactive: outcome [1] | outcome [3] | outcome [4] | outcome [5]
active: potentiation [2] 30%

Cc1cccc(/N=C/c2sc3ccccc3c2O)n1
inactive: outcome [1] | outcome [2] | outcome [3] | outcome [4] | outcome [5]

S=c1nc[nH]c2c1[nH]c1ccc(Cl)cc12
inactive: outcome [1] | outcome [2] | outcome [3] | outcome [4] | outcome [5]

C#CCNc1cc(-c2ccccc2)nc2ncnn12
inactive: outcome [1] | outcome [2] | outcome [3] | outcome [4] | outcome [5]

CCN(CC)CCCNC(=O)c1c(O)c2cc(F)cc3c2n(c1=O)C(C)CC3 (configuration not stated)
inactive: outcome [1] | outcome [2] | outcome [3] | outcome [4] | outcome [5]

Cc1ccc(/C(O)=C/C(=O)C(=O)NNC(=O)C(O)(c2ccccc2)c2ccccc2)cc1
inactive: outcome [1] | outcome [2] | outcome [3] | outcome [4] | outcome [5]

COC(=O)[C@H](C)NC(=O)Nc1cc(Cl)ccc1C
inactive: outcome [1] | outcome [2] | outcome [3] | outcome [4] | outcome [5]

Cc1ccc(/C=N/NC(=O)c2cc(C3CC3)nc3ccccc23)o1
active: potentiation [2] 29.5%
inactive: outcome [1] | outcome [3] | outcome [4] | outcome [5]

CCOC(=O)C1CCN(S(=O)(=O)c2ccc3c4c2CC(=O)N4CC(C)S3)CC1 (configuration not stated)
inactive: outcome [1] | outcome [2] | outcome [3] | outcome [4] | outcome [5]

CCOC(=O)c1oc2ccc(S(=O)(=O)n3nc(-c4ccc(OC)cc4)cc3N)cc2c1C
inactive: outcome [1] | outcome [2] | outcome [3] | outcome [5]
active: current potentiation [4] 15.4%

Cc1onc(-c2ccccc2)c1C(=O)NC(=S)NNC(=O)c1ccccc1O
inactive: outcome [1] | outcome [3] | outcome [4] | outcome [5]
active: potentiation [2] 17.5%

CN(C)CCNc1nc2sc3c(c2c(=O)n1CCc1ccccc1)CCCCC3
inactive: outcome [1] | outcome [3] | outcome [4] | outcome [5]
active: potentiation [2] 19%

CC(=O)/C(=N/Nc1ccc([N+](=O)[O-])cc1)N1CCCc2ccccc21
inactive: outcome [1] | outcome [2] | outcome [3] | outcome [4] | outcome [5]

O=C(CN(CCO)c1ccccc1)Nc1cccc(S(=O)(=O)N2CCCC2)c1
inactive: outcome [1] | outcome [3] | outcome [4] | outcome [5]
active: potentiation [2] 22.5%

CCn1c(SCC(=O)c2cccs2)nnc1-c1cccs1
inactive: outcome [1] | outcome [2] | outcome [3] | outcome [4] | outcome [5]

COC(=O)c1sccc1NS(=O)(=O)c1ccc(F)cc1F
inactive: outcome [1] | outcome [2] | outcome [3] | outcome [4] | outcome [5]

COc1ccc(/C=C(\NC(=O)c2cccs2)C(=O)N2CCOCC2)cc1OC
active: activation [1] 137% | potentiation [2] 29.5%
inactive: outcome [4]

Cc1ccc(NC(=O)Cn2nc(C)c3ccccc3c2=O)c(C)c1
inactive: outcome [1] | outcome [2] | outcome [4]

O=C(c1ccc(COc2c(F)c(F)cc(F)c2F)o1)N1CCN(c2ccc(Cl)cc2)CC1
inactive: outcome [1] | outcome [2] | outcome [4]

O=C(N1CCOCC1)N1CCC(n2nnc3ccccc32)CC1
inactive: outcome [1] | outcome [2] | outcome [4]

S=c1[nH]c2ccccc2c2ccccc12
inactive: outcome [2] | outcome [4]
active: activation [1] 148%

NC(=O)c1ccc(N2CCNC(=O)C2)c([N+](=O)[O-])c1
inactive: outcome [1] | outcome [2] | outcome [4]

CN(C(=S)NC(=O)c1ccccc1Br)C1CCCCC1
inactive: outcome [4]
active: activation [1] 206% | potentiation [2] 44%

Cc1ccc(Nc2c(-c3ccc(C)o3)nc3cnccn23)cc1
inactive: outcome [1] | outcome [2] | outcome [4]

CN(Cc1cccnc1)C(=O)Cc1ccc(NS(=O)(=O)c2cccc(C(F)(F)F)c2)cc1
inactive: outcome [1] | outcome [2] | outcome [4]

CCc1ccc(C2c3[nH]c4ccccc4c3CCN2C(=O)CN2CCN(CC)CC2)cc1 (configuration not stated)
inactive: outcome [1] | outcome [2] | outcome [4]

O=C(CCSc1ccccc1)Nc1ccc(S(=O)(=O)Nc2ncccn2)cc1
inactive: outcome [1] | outcome [2] | outcome [4]

CCc1ccc(NC(=O)C2CCN(C(=O)[C@@H]3Cc4ccccc4CN3)CC2)cc1
inactive: outcome [1] | outcome [2] | outcome [4]

CCOC(=O)CS(=O)(=O)c1nc(-c2ccc(F)cc2)cc(C(F)(F)F)n1
inactive: outcome [1] | outcome [2] | outcome [4]

O=C(NC(=S)Nc1ccc(Br)cn1)c1cccs1
inactive: outcome [1] | outcome [2] | outcome [4]

Cc1ccc(-n2c(-c3ccc(Cl)cc3)n[nH]c2=S)c(C)c1
inactive: outcome [1] | outcome [2] | outcome [4]

Cc1ccc(C)c(NC(=S)NNC(=O)c2csc(C(C)C)c2)c1
active: activation [1] 162% | potentiation [2] 55.5%
inactive: outcome [4]

Cc1cccc(N(CC(=O)NC2CCCC2)C(=O)c2csnn2)c1C
inactive: outcome [1] | outcome [2] | outcome [4]

CSc1cccc(NC(=O)CN2C(=O)c3ccccc3S2(=O)=O)c1
inactive: outcome [1] | outcome [2] | outcome [4]

O=[N+]([O-])c1ccc(C(O)C(CO)NC(=S)Nc2ccccc2)cc1 (configuration not stated)
inactive: outcome [1] | outcome [2] | outcome [4]

N#C/C(=C/c1cn(-c2ccccc2)nc1-c1cccc(OCc2ccc(F)cc2)c1)C(=O)NCCCn1ccnc1
inactive: outcome [1] | outcome [2] | outcome [4]

CCc1ccc(NC(=S)NC2CC3CCCC(C2)N3Cc2cccs2)cc1 (configuration not stated)
inactive: outcome [1] | outcome [2] | outcome [3] | outcome [4] | outcome [5]

CN(C(=S)NC(=O)c1ccc(F)cc1)C1CCCCC1
inactive: outcome [4]
active: activation [1] 154% | potentiation [2] 31.5%

CCOc1cc(S(=O)(=O)Nc2ccc(Cl)cn2)ccc1Cl
inactive: outcome [1] | outcome [2] | outcome [4]

CC(=O)c1ccc(NC(=S)NC(=O)c2c(Cl)c(C)nn2C)cc1
inactive: outcome [1] | outcome [2] | outcome [4]

COc1cccc(NC(=O)CSCc2cc(=O)n3ccsc3n2)c1
inactive: outcome [1] | outcome [2] | outcome [4]

O=C(Nc1cccc(-c2nnc(-c3ccco3)o2)c1)c1ccccc1
inactive: outcome [1] | outcome [2] | outcome [4]

COc1cc(/C=C2\C(=O)N(CCC#N)N=C2C)c(Br)cc1OC(C)C
inactive: outcome [1] | outcome [2] | outcome [3] | outcome [4] | outcome [5]

CCOC(=O)N1CCC(N2C(=O)c3ccc(C(=O)NCCC(C)C)cc3C2=O)CC1
inactive: outcome [1] | outcome [4] | outcome [5]
active: potentiation [2] 69% | potentiation [3] 150%

COc1ccc(-c2cc(-c3ccccc3)c(C#N)c(=S)[nH]2)cc1
inactive: outcome [1] | outcome [2] | outcome [3] | outcome [4] | outcome [5]

CCOc1ccccc1NC1=C(Cl)C(=O)N(c2ccccc2)C1=O
inactive: outcome [1] | outcome [2] | outcome [4]

CNCCC=C1c2ccccc2CCc2ccccc21
active: activation [1] 150% | potentiation [2] 76%
inactive: outcome [4]

COc1cccc2c1C(=O)C=C(C)C2=O
inactive: outcome [1] | outcome [2] | outcome [4]

N=C1/C(=C\c2ccc(-c3cccc(Cl)c3)o2)C(=O)N=C2SC=C(c3ccccc3)N12
inactive: outcome [1] | outcome [4]
active: potentiation [2] 29%

— PubChem BioAssay
